Assay results as given in ChEMBL document CHEMBL4732114, “Design and structural optimization of novel 2H-benzo[h]chromene derivatives that target AcrB and reverse bacterial multidrug resistance” (Eur J Med Chem, 2021).
≈ marks a conversion by molar mass, not a printed value. Calls of active or inactive are those of the source. The calls are words filed in the database; no cut-off is given here.

Key:
[1] = target: T1, Multidrug efflux pump subunit AcrB (Escherichia coli (strain K12)) (UniProt P31224); experiment: Inhibition of AcrB in multidrug-resistant Escherichia coli BW25113 assessed as potentiation of levofloxacin-induced antibacterial activity by measuring levofloxacin MIC at 8 ug/ml by checkerboard titration method (reference value: 0.06 ug/ml); details: dose 8.0 µg/ml
T1 sequence (whole entry): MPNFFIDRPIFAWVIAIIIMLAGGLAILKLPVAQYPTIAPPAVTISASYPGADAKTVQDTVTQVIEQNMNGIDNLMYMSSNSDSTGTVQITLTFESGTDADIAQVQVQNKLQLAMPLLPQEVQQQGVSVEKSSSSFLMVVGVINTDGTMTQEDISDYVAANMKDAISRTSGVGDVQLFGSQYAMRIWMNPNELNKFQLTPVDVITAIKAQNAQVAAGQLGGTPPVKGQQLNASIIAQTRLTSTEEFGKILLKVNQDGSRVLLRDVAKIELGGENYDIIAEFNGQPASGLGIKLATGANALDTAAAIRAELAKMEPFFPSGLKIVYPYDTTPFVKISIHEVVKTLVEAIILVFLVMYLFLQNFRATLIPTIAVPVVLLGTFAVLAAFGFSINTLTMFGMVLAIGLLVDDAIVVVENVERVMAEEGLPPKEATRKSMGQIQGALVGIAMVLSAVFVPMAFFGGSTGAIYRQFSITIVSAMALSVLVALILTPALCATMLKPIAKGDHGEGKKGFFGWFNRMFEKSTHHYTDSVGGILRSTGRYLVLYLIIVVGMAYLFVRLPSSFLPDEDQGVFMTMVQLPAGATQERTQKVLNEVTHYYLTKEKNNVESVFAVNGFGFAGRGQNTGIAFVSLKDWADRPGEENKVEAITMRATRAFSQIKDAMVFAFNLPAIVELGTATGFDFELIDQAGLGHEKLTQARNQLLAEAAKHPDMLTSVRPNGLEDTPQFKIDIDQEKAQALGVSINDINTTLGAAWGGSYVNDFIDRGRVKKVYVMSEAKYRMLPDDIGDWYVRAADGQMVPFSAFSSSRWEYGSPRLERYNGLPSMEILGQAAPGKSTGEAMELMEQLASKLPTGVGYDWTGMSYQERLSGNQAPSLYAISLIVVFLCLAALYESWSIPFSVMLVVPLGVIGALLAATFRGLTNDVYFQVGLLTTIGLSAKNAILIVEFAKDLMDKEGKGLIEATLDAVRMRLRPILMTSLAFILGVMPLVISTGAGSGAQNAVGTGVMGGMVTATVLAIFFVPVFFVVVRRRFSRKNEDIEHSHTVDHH

[2] = target: T1, Multidrug efflux pump subunit AcrB (Escherichia coli (strain K12)); details: Escherichia coli BW25113; dose 32.0 µg/ml
[3] = target: T1, Multidrug efflux pump subunit AcrB (Escherichia coli (strain K12)); details: Escherichia coli BW25113; dose 128.0 µg/ml
[4] = target: T1, Multidrug efflux pump subunit AcrB (Escherichia coli (strain K12)); experiment: Inhibition of AcrB in multidrug-resistant Escherichia coli BW25113 assessed as potentiation of tetraphenylphosphonium-induced antibacterial activity by measuring tetraphenylphosphonium MIC at 32 ug/ml by checkerboard titration method (reference value: 1024 ug/ml); details: dose 32.0 µg/ml
[5] = target: T1, Multidrug efflux pump subunit AcrB (Escherichia coli (strain K12)); details: Escherichia coli BW25113; dose 8.0 µg/ml
[6] = target: T1, Multidrug efflux pump subunit AcrB (Escherichia coli (strain K12)); details: Escherichia coli BW25113; dose 64.0 µg/ml
[7] = target: T1, Multidrug efflux pump subunit AcrB (Escherichia coli (strain K12)); experiment: Inhibition of AcrB in multidrug-resistant Escherichia coli BW25113 assessed as potentiation of chloramphenicol-induced antibacterial activity by measuring chloramphenicol MIC at 128 ug/ml by checkerboard titration method (reference value: 8 ug/ml); details: dose 128.0 µg/ml
[8] = target: T1, Multidrug efflux pump subunit AcrB (Escherichia coli (strain K12)); experiment: Inhibition of AcrB in multidrug-resistant Escherichia coli BW25113 assessed as potentiation of chloramphenicol-induced antibacterial activity by measuring chloramphenicol MIC at 32 ug/ml by checkerboard titration method (reference value: 8 ug/ml); details: dose 32.0 µg/ml
[9] = target: T1, Multidrug efflux pump subunit AcrB (Escherichia coli (strain K12)); experiment: Inhibition of AcrB in multidrug-resistant Escherichia coli BW25113 assessed as potentiation of erythromycin-induced antibacterial activity by measuring erythromycin MIC at 32 ug/ml by checkerboard titration method (reference value: 64 ug/ml); details: dose 32.0 µg/ml
[10] = Toxicity in multidrug-resistant Escherichia coli BW25113 harboring AcrB deletion mutant assessed as growth inhibition by two-fold broth dilution method
[11] = target: T1, Multidrug efflux pump subunit AcrB (Escherichia coli (strain K12)); experiment: Inhibition of AcrB in Escherichia coli BW25113 assessed as reduction in glucose-induced nile red efflux at 100 uM preincubated for 15 mins followed by nile red addition and incubated for 3 hrs in shaker in presence of CCCP by fluorimetric analysis; details: time 3.25 hrs
Procedure, shortened: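 Wild-type and AcrB-deleted cells were preloaded with Nile Red, with or without compound. Fluorescence was recorded, and efflux was triggered at 100 s with 0.2% glucose. Traces were compared with the deletion-strain level. Triplicate experiments used different cell batches.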

[12] = target: T1, Multidrug efflux pump subunit AcrB (Escherichia coli (strain K12)); experiment: Inhibition of AcrB in multidrug-resistant Escherichia coli BW25113 assessed as potentiation of erythromycin-induced antibacterial activity by measuring erythromycin MIC at 128 ug/ml by checkerboard titration method (reference value: 64 ug/ml); details: dose 128.0 µg/ml
[13] = target: T1, Multidrug efflux pump subunit AcrB (Escherichia coli (strain K12)); experiment: Inhibition of AcrB in multidrug-resistant Escherichia coli BW25113 assessed as potentiation of chloramphenicol-induced antibacterial activity by measuring chloramphenicol MIC at 16 ug/ml by checkerboard titration method (reference value: 8 ug/ml); details: dose 16.0 µg/ml
[14] = target: T1, Multidrug efflux pump subunit AcrB (Escherichia coli (strain K12)); experiment: Inhibition of AcrB in multidrug-resistant Escherichia coli BW25113 assessed as potentiation of tetraphenylphosphonium-induced antibacterial activity by measuring tetraphenylphosphonium MIC at 8 ug/ml by checkerboard titration method (reference value: 1024 ug/ml); details: dose 8.0 µg/ml
[15] = target: T1, Multidrug efflux pump subunit AcrB (Escherichia coli (strain K12)); experiment: Inhibition of AcrB in multidrug-resistant Escherichia coli BW25113 assessed as potentiation of tetraphenylphosphonium-induced antibacterial activity by measuring tetraphenylphosphonium MIC at 64 ug/ml by checkerboard titration method (reference value: 1024 ug/ml); details: dose 64.0 µg/ml
[16] = Toxicity in multidrug-resistant Escherichia coli BW25113 assessed as growth inhibition by two-fold broth dilution method

| Compound | MIC [1] [µg/mL] | MIC [2] [µg/mL] | MIC [3] [µg/mL] | MIC [4] [µg/mL] | MIC [5] [µg/mL] | MIC [6] [µg/mL] | MIC [7] [µg/mL] | MIC [8] [µg/mL] | MIC [9] [µg/mL] | MIC [10] [µg/mL] | inhibition [11] | MIC [12] [µg/mL] | MIC [13] [µg/mL] | MIC [14] [µg/mL] | MIC [15] [µg/mL] | MIC [16] [µg/mL] |
| --- | --- | --- | --- | --- | --- | --- | --- | --- | --- | --- | --- | --- | --- | --- | --- | --- |
| CC1(C)CCc2c(C(=O)N3CCOCC3)cc3c(OCc4ccccc4)cccc3c2O1 | 0.03 | 16 (≈ 37.1 µM) | 16 (≈ 37.1 µM) | 512 | 16 (≈ 37.1 µM) | 16 (≈ 37.1 µM) | 4 | 4 | 64 | > 128 | Active | 8 | 4 | 512 | 512 | > 512 |
| CC1(C)CC(=O)c2ccc(OCCNC3CCCC3)cc2O1 | 0.06 | 16 (≈ 52.7 µM) | 16 (≈ 52.7 µM) | 512 | 16 (≈ 52.7 µM) | 16 (≈ 52.7 µM) | 8 | 8 | 64 | > 128 |  | 64 | 8 | 512 | 512 | > 512 |
| CC1(C)CCc2c(-c3nnco3)cc3c(OCc4ccccc4)cccc3c2O1 | 0.06 | 16 (≈ 41.4 µM) | 16 (≈ 41.4 µM) | 512 | 16 (≈ 41.4 µM) | 16 (≈ 41.4 µM) | 2 | 4 | 32 | > 128 | Active | 16 | 8 | 512 | 512 | > 512 |
| CC1(C)CC(=O)c2ccc(OCC(=O)Nc3ccc(C#N)c(C(F)(F)F)c3)cc2O1 | 0.06 | 16 (≈ 38.2 µM) | 16 (≈ 38.2 µM) | 512 | 16 (≈ 38.2 µM) | 16 (≈ 38.2 µM) |  | 8 | 64 | > 128 |  |  | 8 | 1020 | 256 | > 512 |
| CC1(C)CCc2c(C(=O)O)cc3c(OCc4ccccc4)cccc3c2O1 | 0.06 | 16 (≈ 44.1 µM) | 16 (≈ 44.1 µM) | 512 | 16 (≈ 44.1 µM) | 16 (≈ 44.1 µM) | 1 | 8 | 64 | > 128 | Active | 32 | 8 | 1020 | 256 | > 512 |
| CC1(C)CCc2c(C(=O)N3CCOCC3)cc3c(OCc4ccc(C(F)(F)F)cc4)cccc3c2O1 | 0.06 | 16 (≈ 32 µM) | 16 (≈ 32 µM) | 512 | 16 (≈ 32 µM) | 16 (≈ 32 µM) | 4 | 8 | 64 | > 128 |  | 16 | 8 | 512 | 512 | > 512 |
